In the library only some 3.5% were active in any assay of this set; here they are far more common.
MrgX1 agonist: human MrgX1 receptor agonism, primary screen. Q96LB2. MrgX1-HEK293 cells, Fluo-4 calcium fluorescence, agonist mode; stronger effect = higher value. B-score at 10 µM. 310,000 compounds, 0.44% hits. AID 588627;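 active = calcium response B-score plate-corrected fluorescence ratio at least 3 library SD, with starting fluorescence B-score inside 5 SD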
Target sequence (Q96LB2 whole entry, looked up): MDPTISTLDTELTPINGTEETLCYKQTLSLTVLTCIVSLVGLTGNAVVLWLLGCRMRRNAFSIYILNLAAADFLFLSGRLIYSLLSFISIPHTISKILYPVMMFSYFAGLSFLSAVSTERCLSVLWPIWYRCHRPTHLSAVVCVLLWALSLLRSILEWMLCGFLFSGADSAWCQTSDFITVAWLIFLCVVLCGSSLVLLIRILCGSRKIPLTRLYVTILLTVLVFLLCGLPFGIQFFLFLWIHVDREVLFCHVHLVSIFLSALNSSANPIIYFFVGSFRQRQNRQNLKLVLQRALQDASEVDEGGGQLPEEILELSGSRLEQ
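Test system: HEK293 cells stably expressing human MrgX1 receptor; amount: 15,000 cells per well; doses: compound delivered in addition one of three; times: overnight plating before 1 h dye loading; detection: Fluo-4 NW calcium-flux fluorescence, kinetic read; read-out basis: B-scored fluorescence response ratio; controls: positive and negative controls per plate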
RGS4 inh: inhibitors of human RGS4; HEK293 M3R/RGS4 inducible, Fluo-4 calcium flux; stronger effect = higher value; triggered by carbachol at its EC20; B-score at 10 µM; 310,000 compounds, 0.45% hits; AID 463165;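 active = B-score, a plate-corrected calcium signal, over three deviations above library mean, with baseline fluorescence within five deviations of library mean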;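 also: RGS4 expression induced by doxycycline in cells with stable M3 receptor; B-score is computed from the integrated fluorescence ratio over baseline after carbachol; higher B-score means a larger calcium signal and so more RGS4 inhibition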
Target sequence (P49798 whole entry, looked up): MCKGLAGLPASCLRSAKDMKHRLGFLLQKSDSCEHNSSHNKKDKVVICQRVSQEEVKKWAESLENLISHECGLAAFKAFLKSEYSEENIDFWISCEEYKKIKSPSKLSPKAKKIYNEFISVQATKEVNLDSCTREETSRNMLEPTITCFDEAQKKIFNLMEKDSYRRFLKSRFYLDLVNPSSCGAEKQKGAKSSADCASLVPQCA
RGS4 pot: RGS4 potentiation or activation; HEK293 M3R/inducible RGS4, carbachol calcium flux Fluo4; stronger effect = lower value; B-score at 10 µM; 310,000 compounds, 0.92% hits; AID 463111;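 active = B-score of the integrated calcium signal more than 4 SD below the library mean, with starting fluorescence not abnormally high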;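 also: negative B-score means reduced calcium response which marks RGS4 activation or potentiation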
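Also added: carbachol at ECmax as muscarinic agonist stimulus; Assay system: HEK293 cells with stable M3R and inducible RGS4; Timing: overnight RGS4 induction, 30 min dye load 37 °C, 20 min compound RT; Measured by: Fluo4-AM (2 µM) calcium-flux fluorescence, kinetic read.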
MrgX1 PAM: human MrgX1 positive allosteric modulation, primary screen; MrgX1-HEK293, Fluo-4 calcium flux, FDSS; stronger effect = higher value; B-score at 10 µM; 310,000 compounds, 0.63% hits; AID 588675;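 active = plate-corrected calcium response at least 3 library SD above typical, normal starting fluorescence, not activating the receptor alone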;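 also: compound read alongside a low EC10 to EC30 dose of BAM8-22 agonist; peak minus trough fluorescence over baseline measured at the second addition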
MrgX1 antag: human MrgX1 receptor antagonism, primary screen; 310,000 compounds, 1.3% hits; AID 588676; B-score at 10 µM; MRGX1-HEK293 calcium flux, Fluo-4, BAM8-22 antagonism; stronger effect = lower value;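 active = calcium-response B-score plate-corrected more than 3 library SD below zero, starting fluorescence within 5 deviations, no agonist response on first addition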;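 also: peak minus trough fluorescence over baseline after final BAM8-22 challenge near maximal dose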
Numbers without * were called inactive; i = inactive; . = no result shown.

SMILES	MrgX1 agonist	RGS4 inh	RGS4 pot	MrgX1 PAM	MrgX1 antag
Cc1cc(/C=C2/C(=O)N(C)C(=S)N2C)ccc1N1CCCC1	i	i	i	7.56*	i
O=c1c2ccccc2nc(/C=C/c2cccc([N+](=O)[O-])c2)n1CCCO	i	i	i	7.21*	i
CC1=[N+](C)N(c2ccccc2)C(=O)C1N=C/C=C/c1ccccc1 (stereo not given)	i	i	-7.5*	i	i
O=C(N/N=C/c1c(O)ccc2ccccc12)c1cccnc1	i	i	i	i	-7.6*
CCOC(=O)C1(CCc2ccccc2)CCN(Cc2ccc(C(=O)OC)cc2)CC1	i	i	i	i	i
O=C(C1CCC(Cn2c(=S)[nH]c3ccccc3c2=O)CC1)N1CCN(c2ccccc2)CC1 (stereo not given)	i	5.42*	i	i	i
CCc1ccc(-c2cc3c(=O)n(CC(=O)NCCCN4CCN(CC)CC4)nc(C)n3n2)cc1	i	i	i	i	i
Cc1cccc(-c2oc3ccccc3c2-c2ccc3c(c2)OCO3)c1	i	i	i	i	-6*
Cc1cc(NCc2ccccn2)n2ncc(-c3ccc(Cl)cc3)c2n1	i	i	i	i	i
Cc1cc(OCC(=O)NNC(=S)NC(=O)c2cccs2)ccc1Cl	i	i	-7.8*	8.41*	i
CCCc1nc(SCC(=O)N2CCC(Cc3ccccc3)CC2)c2c(=O)n(C)c(=O)n(C)c2n1	i	i	-7.33*	i	i
Cc1ccc(N(CC(=O)NC2CCCC2)C(=O)c2nsc(Cl)c2Cl)cc1	i	i	i	i	i
Cc1ccc(Nc2nc(N)c([N+](=O)[O-])c(NCCO)n2)cc1	i	i	i	8.01*	i
CC(=O)c1ccc(OCC(=O)N2CCN(S(=O)(=O)c3ccc(C)cc3C)CC2)cc1	i	i	i	i	i
CC(C)[C@@H]1CC[C@@H](C)C[C@H]1OC(=O)C[n+]1cc(-c2ccc(Cl)cc2)n2c1CCCCC2	i	i	i	i	-7.43*
CCn1cc(C2=NOC(C(=O)Nc3cccc(C(C)=O)c3)C2)c(C)n1 (stereo not given)	i	i	i	i	-4.82*
COC(=O)c1ccc(NC(=O)CSc2ccccn2)cc1	i	i	i	i	i
COc1ccc(OCC(=O)NNC(=O)c2cccs2)cc1	i	i	i	i	i
O=C1/C(=C/c2ccco2)CCC1C1CCCC1 (stereo not given)	i	i	i	i	i
Cc1cc(C(=O)NNC(=O)c2cccs2)nn1C(C)(C)C	i	i	i	i	-7.15*
CCOc1ccc(S(=O)(=O)N2CCN(Cc3ccc4c(c3)OCO4)CC2)cc1Cl	i	i	i	i	i
Cc1ccc(S(=O)(=O)N2[C@@H](c3ccc(Cl)cc3)C(C(=O)O)=CC[C@H]2c2ccc(Cl)c(Cl)c2)cc1	i	.	.	i	-5.1*
Oc1oc(-c2ccccc2)nc1/C=N/c1nccs1	i	i	i	i	i
Cc1cn([C@H]2C=C[C@@H](CO)O2)c(=O)[nH]c1=O	i	i	i	9.41*	i
Cc1onc(-c2c(Cl)cccc2Cl)c1C(=O)NC1CCCCC1	i	i	i	i	i
SMILES	MrgX1 agonist	RGS4 inh	RGS4 pot	MrgX1 PAM	MrgX1 antag
Cc1cc(C)c2c(c1)C(=O)/C(=C/c1ccc(C(=O)O)cc1)CC2	i	i	i	16.4*	i
COc1cccc(C2=Nn3c(nnc3-c3ccccc3O)SC2)c1	i	i	i	i	i
CN(C)CC(C)(C)CNC(=O)C1CCN(Cc2ccccc2O)CC1	i	i	i	i	i
CC(=O)OCC1=C(C(=O)O)N2C(=O)C(NC(=O)C(C)Cn3nc(C)c(Cl)c3C)C2SC1 (stereo not given)	i	i	-7.08*	i	i
CC(=O)c1cn(-c2ccc(Cl)cc2)c(=O)n(Cc2ccc(F)cc2)c1=O	i	i	i	i	-7.94*
Cc1csc(NC(C)c2nc3cc(Cl)c(N4CCCCC4)cc3n2CCOCCO)n1 (stereo not given)	i	i	i	i	i
CS(=O)(=O)Nc1cccc(C2=NN(S(C)(=O)=O)C(c3ccc4c(c3)OCO4)C2)c1 (stereo not given)	i	i	i	i	-7.64*
CCN(CC)CCNC(=O)CSc1c2c(nc3cc(Cl)ccc13)CCCC2	i	i	-7.32*	i	i
Nc1cccn2c(-c3ccc(Cl)cc3)cnc12	i	i	i	i	i
Cn1c(CS/C(N)=N/N=C/c2ccccc2)c(Br)c(=O)n1-c1ccccc1	46.1*	i	i	i	i
CCc1[nH]c(C(=O)O)c(C)c1C(=O)OC	i	i	i	i	i
COc1ccc([N+](=O)[O-])cc1NC(=O)C1(c2ccccc2)CCOCC1	i	i	i	8.71*	i
Cc1sc2ncnc(NCC(O)c3ccc([N+](=O)[O-])cc3)c2c1C (stereo not given)	i	i	i	i	-5.02*
COc1ccc(C2N(S(=O)(=O)c3ccccc3)CCN2S(=O)(=O)c2ccc(C)cc2)cc1 (stereo not given)	i	i	i	i	i
CN(c1cccc(NC(=O)CN(c2cccc(Cl)c2)S(=O)(=O)c2ccccc2)c1)S(C)(=O)=O	i	i	i	i	i
COc1ccc(OC)c(Nc2cc(C(=O)NCCCN3CCOCC3)c3ccccc3n2)c1	i	i	i	i	-5.7*
C/C=C/C=C/C(=O)OC(C)C(=O)Nc1cc([N+](=O)[O-])ccc1OC (stereo not given)	i	i	i	7.55*	i
Cc1cccc(-c2cc(C(=O)Nc3ccc4c(c3)OCCO4)c3ccccc3n2)c1	i	i	-7.18*	i	i
CC1=NN(c2ccccc2)C(=O)C1(C)[N+](=O)[O-] (stereo not given)	i	i	i	i	i
Fc1ccccc1-c1nc2c(s1)CCc1onc(-c3ccc(Br)cc3)c1-2	i	i	i	i	-5.38*
CCC(C)(C)c1ccc(OCCCC[n+]2ccc(C)cc2)c(C(C)(C)CC)c1	i	i	-9.27*	i	i
COc1ccc(NC(=O)c2cc(-c3cccc(OC)c3)on2)cc1	i	i	i	i	i
N#Cc1ccccc1Oc1ccccc1C=O	27.1*	i	i	i	i
COc1ccc(/C=N/NC(=O)CN(Cc2ccccc2)S(=O)(=O)c2ccc3c(c2)OCCO3)cc1	i	i	i	i	-6.19*
Cc1cccc(-n2c(C)nc3cc(C(=O)NCc4ccc5c(c4)OCO5)ccc32)c1	i	i	i	i	i
CC(=O)N1N=C(c2ccc(Cl)cc2)OC1c1ccc(C(C)C)cc1 (stereo not given)	i	i	-7.88*	i	i
CCCCN1C(=O)NC(NC(=O)c2ccco2)(C(F)(F)F)C1=O (stereo not given)	i	i	i	i	i

High-throughput results from PubChem BioAssay.
